Screening data (PubChem BioAssay)
Rows were chosen to be rich in hits. Some 2.3% of all compounds tested hit in one or more screens of this group.
OXTR agonist: agonists of human oxytocin receptor. AID 2435. P30559. activation, % at 3 µM. CHO-OTR cells, Fluo-8 calcium fluorescence; normalized: DMSO 0%, oxytocin 100%. 0.32% of 320,000 active;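 active = activation above the mean of all tested compounds plus 3 SD, cutoff set per screening run, cut at about 20% in these data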;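 note: peak over basal fluorescence ratio from a 100 s FLIPR kinetic read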
V1R ag counter: V1a receptor agonism, counter-screen for OXTR agonists | activation, % at 3 µM | 0.25% of 320,000 active | P37288 | CHO-V1R cells, Fluo-8 calcium fluorescence, agonist mode; 0% DMSO, 100% 3 nM vasopressin;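 active = activation above the mean activation of all tested compounds plus 3 SD, per screening run, cut at about 20% in these data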;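 note: signal is peak over basal fluorescence ratio across a 100 second FLIPR read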
Target sequence (P37288 whole entry, looked up): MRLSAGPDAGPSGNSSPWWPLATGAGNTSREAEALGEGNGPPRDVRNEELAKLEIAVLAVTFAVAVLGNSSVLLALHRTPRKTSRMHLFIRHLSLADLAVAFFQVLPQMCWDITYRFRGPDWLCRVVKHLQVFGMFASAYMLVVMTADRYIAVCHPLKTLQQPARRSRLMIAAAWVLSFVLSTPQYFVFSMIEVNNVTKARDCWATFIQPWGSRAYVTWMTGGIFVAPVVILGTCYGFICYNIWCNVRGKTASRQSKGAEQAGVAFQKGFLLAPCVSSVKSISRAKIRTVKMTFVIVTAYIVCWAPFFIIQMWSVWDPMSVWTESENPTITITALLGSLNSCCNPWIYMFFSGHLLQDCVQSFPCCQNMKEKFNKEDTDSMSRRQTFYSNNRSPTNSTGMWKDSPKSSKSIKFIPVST
TAAR1 antagonist: human TAAR1 antagonism; 1.5% of 360,000 active; Q96RJ0; CHO RD-HGA16 TAAR1, Fluo-8 calcium fluorescence, antagonist; inhibition, % at 3 µM;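 active = inhibition above a per-plate cutoff, the mean inhibition of test compounds on that plate plus 3 SD, cut at about 49% in these data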;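 note: 0% = DMSO plus EC80 beta-PEA response and 100% = DMSO alone without agonist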
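System: RD-HGA16 CHO cells with stable hTAAR1 and Gα16 | Probe or stimulus: EC80 β-phenethylamine stimulus | Dosing: 3 µM, single point | Times: Dye loading 75 min at 37 °C, then 30 min room temperature | Measured by: Fluo-8 calcium-sensitive fluorescence | Read-out basis: % inhibition of agonist calcium response | Replicates: n of 1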
OXTR potentiate: human OXTR potentiation; activation, % at 3 µM; CHO-OTR cells, Fluo-8 calcium fluorescence, potentiator mode; 0% = oxytocin EC15, 100% = EC100; P30559; 0.061% of 320,000 active;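 active = activation above that plate's cutoff, the mean activation of tested compounds plus 3 SD, cut at about 6.6% in these data, passing the limit was not always enough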;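 note: 100% uses oxytocin at 75 nM as the full agonist control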
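assay system = CHO-OTR cells, human receptor | schedule = compound 6 min at room temperature before oxytocin, 100 s read | detection = Fluo-8 intracellular calcium fluorescence, ex 470-495, em 515-575 nm | evaluation = normalized max/min fluorescence ratio, % activation | control set = EC15 oxytocin alone as 0%, 75 nM oxytocin (EC100) as 100%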
TAAR1 ag: agonists of human TAAR1 | activation, % at 3 µM | AID 624467 | 0.99% of 360,000 active | CHO RD-HGA16 TAAR1, Fluo-8 calcium fluorescence; vehicle wells 0%, saturating PEA agonist 100% | Q96RJ0;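 active = activation above the mean activation of all test compounds in the run plus 3 SD, cut at about 38% in these data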
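Assay system – CHO-derived RD-HGA16 cells with stable Gα16 and human TAAR1 · Compound dosing – one-point dosing at 3 µM (nominal) · Incubation – 17-24 h seeding, 75 min 37 °C dye, 30 min RT · Measured by – kinetic Fluo-8 calcium fluorescence · Control set – DMSO vehicle as 0%, PEA at EC100 as 100% · Repeats – single well for each compound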
TAAR1 ag conf: human TAAR1 agonism, confirmed. CHO RD-HGA16 TAAR1, Fluo-8 calcium fluorescence; scaled: DMSO 0%, maximal phenethylamine 100%. 82% of 2,400 active. AID 651783. shares compounds with TAAR1 ag. activation, % at 3 µM;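 active = activation above a cutoff set at the run's mean compound activation plus 3 SD, cut at about 39% in these data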
Ga16 nonsel ag: nonselective agonist in parental cells, TAAR1 agonist counter-screen; 50% of 2,400 active; shares compounds with TAAR1 ag; CHO-Ga16 parental, Fluo-8 calcium fluorescence; normalized to maximal ATP response, DMSO zero; activation, % at 3 µM; AID 651787;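 active = activation above the run cutoff, the mean activation over all tested wells plus 3 SD, cut at about 12% in these data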;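 note: 0% = DMSO wells and 100% = maximal ATP response on the peak over basal ratio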
TAAR1 desens: human TAAR1 agonist that also desensitizes the receptor | shares compounds with TAAR1 ag | CHO RD-HGA16 hTAAR1, Fluo-8 calcium, beta-PEA response inhibition | inhibition, % at 3 µM | 46% of 2,400 active;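 active = inhibition above the run cutoff, the mean inhibition of all test compounds plus 3 SD, cut at about 49% in these data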;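 note: beta-PEA stimulus applied at its EC80; loss of beta-PEA calcium signal after compound pretreatment read as receptor desensitization; 0% = DMSO with beta-PEA at EC80 and 100% = DMSO alone without agonist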
Ga16 nonsel ant: nonselective Ga16 antagonism, counter-screen. shares compounds with TAAR1 ag. CHO-Ga16 ATP-induced calcium, Fluo-8 fluorescence. inhibition, % at 3 µM. 39% of 2,400 active. AID 651952;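 active = inhibition above the plate's mean compound inhibition plus 3 SD, computed per plate, cut at about 22% in these data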;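 note: 0% = EC80 ATP with DMSO and 100% = DMSO wells without ATP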
An asterisk follows results filed as active; ! = not confirmed by another sample.

`CC(C)CCCCCCCCc1cccc(O)c1C(=O)O` gave TAAR1 antagonist 98*, TAAR1 ag 130*, TAAR1 ag conf 114*, Ga16 nonsel ag 89*, TAAR1 desens 104* and Ga16 nonsel ant 92*.
For COc1ccc(Cc2nnc(SCC(=O)N3CCc4ccccc4C3)o2)cc1 the results were OXTR agonist 0, V1R ag counter 3, TAAR1 antagonist -1, OXTR potentiate -4, TAAR1 ag 55*, TAAR1 ag conf 75*, Ga16 nonsel ag 2, TAAR1 desens 12 and Ga16 nonsel ant 10.
Screening O=c1c(Cl)c(Cl)cnn1Cc1nnc(-c2ccccc2Br)o1 returned TAAR1 antagonist 104*, TAAR1 ag 122*, TAAR1 ag conf 141*, Ga16 nonsel ag 111*, TAAR1 desens 106* and Ga16 nonsel ant 99*.
`CCN(c1ccccc1)S(=O)(=O)c1ccc(C(=O)N(CCCN(C)C)c2nc3cc4c(cc3s2)OCO4)cc1` gave OXTR agonist 9, V1R ag counter 7, TAAR1 antagonist 13, OXTR potentiate -15 and TAAR1 ag 22.
Screening Cc1cccc(C(=O)NC(=S)N2CCc3ccccc3C2)c1 returned OXTR agonist -2, V1R ag counter -1, TAAR1 antagonist 18, OXTR potentiate -9, TAAR1 ag 62*, TAAR1 ag conf 65*, Ga16 nonsel ag 3, TAAR1 desens 32 and Ga16 nonsel ant 7.
Screening CCCC(=O)Nc1ccc(C(=O)COC(=O)c2cc(C)oc2C)cc1 returned OXTR agonist 2, V1R ag counter 4, TAAR1 antagonist 5, OXTR potentiate -5 and TAAR1 ag 0.
Screening Cc1[nH]n(-c2ncc(-c3ccccc3)s2)c(=O)c1C(c1ccc(Br)cc1)C(C#N)C#N (stereo unspecified) returned OXTR agonist 0, V1R ag counter 0, TAAR1 antagonist -4, OXTR potentiate -7 and TAAR1 ag 2.
Screening COc1ccccc1CNC(=O)CSC(=S)N1CCCC1 returned OXTR agonist -2, V1R ag counter 0, TAAR1 antagonist 13, OXTR potentiate -2 and TAAR1 ag -1.
O=C(COc1ccc(Br)cc1)N1CCNC1=O was read as OXTR agonist 0, V1R ag counter 0, TAAR1 antagonist 0, OXTR potentiate -10 and TAAR1 ag 1.
For C=CCNC(=O)c1cccc2c1C(=O)c1ccc(N3CCCC3)cc1S2(=O)=O the results were OXTR agonist 7, V1R ag counter 8, TAAR1 antagonist 12, OXTR potentiate -2 and TAAR1 ag 16.
Cc1ccc(C)c(NC(=O)CN(C)C(=O)c2oc3c(Cl)cccc3c2C)c1 was read as OXTR agonist -2, V1R ag counter 0, TAAR1 antagonist 30, OXTR potentiate -4 and TAAR1 ag 9.
For COC(=O)[C@]12C[C@H](CC(=O)NCCc3ccccc3OC)C(=O)N(Cc3ccccc3)C1=C[C@H](C(C)(C)C)O[C@@H]2C the results were TAAR1 antagonist 54*, TAAR1 ag 65*, TAAR1 ag conf 80*, Ga16 nonsel ag 4, TAAR1 desens 53* and Ga16 nonsel ant 6.
`O=C(Cn1c(NCCO)nc2ccccc21)Nc1ccc2c(c1)OCCCO2` gave TAAR1 antagonist -7 and TAAR1 ag 1.
`O=C(Cc1ccccc1)Nc1ccc(NC(=O)c2ccccc2)nc1` gave OXTR agonist -1, V1R ag counter 0, TAAR1 antagonist 3, OXTR potentiate -1, TAAR1 ag 53*, TAAR1 ag conf 64*, Ga16 nonsel ag 2, TAAR1 desens 31 and Ga16 nonsel ant 12.
Screening O=C(c1ccccc1)c1ccc(OCC(O)CNCc2ccc(F)cc2)cc1 (stereo unspecified) returned TAAR1 antagonist 13, TAAR1 ag 48*, TAAR1 ag conf 48*, Ga16 nonsel ag 19*, TAAR1 desens 20 and Ga16 nonsel ant 24*.
`CC(=O)c1ccc2c3c(cccc13)C(=O)N(CCc1ccccc1)C2=O` gave OXTR agonist 0, V1R ag counter 0, OXTR potentiate -5, Ga16 nonsel ag 2 and Ga16 nonsel ant 9.
Screening Cc1cc(C)c(C(=O)OCC(=O)NC(=O)c2ccccc2)c(C)c1 returned OXTR agonist 1, V1R ag counter 0, TAAR1 antagonist 70*, OXTR potentiate -11, TAAR1 ag 58*, TAAR1 ag conf 6, Ga16 nonsel ag 6, TAAR1 desens 46 and Ga16 nonsel ant 34*.
`c1ccc(-c2nc(NCC3CC3)nc3ccsc23)cc1` gave TAAR1 antagonist -17 and TAAR1 ag -1.
O=S(=O)(Cc1ccccc1)Oc1ccccc1 was read as OXTR agonist -2, V1R ag counter -2, TAAR1 antagonist -7, OXTR potentiate -8 and TAAR1 ag -3.
Cc1ccc(-n2nc3c(c2NC(=O)CC(C)C)CS(=O)C3)cc1 (stereo unspecified) was read as OXTR agonist -1, V1R ag counter -1, TAAR1 antagonist 6, OXTR potentiate -5 and TAAR1 ag 0.
